Laboratory results as given in paper PMC6811854 (ACS Omega, 2019).

Assays:
[1] = tested on: Neuro2A cells; test: Neurite outgrowth assay; type: cell-based, mouse; conditions: for optimum neuritogenic concentration: average neurite length; for neurite outgrowth promotion compared to no inhibitor (vehicle): differentiated Neuro2A cells, 48 h post-treatment, 10, 1, 0.1, 0.01 μM
[2] = tested on: Neuro2A cells; test: Immunoblot of acetylated H3, H4 and tubulin in Neuro2A cells; type: cell-based, mouse; conditions: 1 μM, compared to vehicle
Summary of the method: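 Neuro2A cells were exposed to compound or vehicle and harvested in Laemmli buffer; protein was assayed by amido black. Equal protein went on 12% SDS-PAGE, then PVDF transfer. Primaries ran overnight at 4 °C and secondaries 2 h at room temperature, with chemiluminescent detection. Acetylated H3, H4 and tubulin were quantified and compared with vehicle by Student's t-test.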

[3] = tested on: HDAC8 (class I), HDAC4 (class IIa), HDAC6 (class IIb); test: HDACi selectivity assay; type: biochemical, Human; conditions: enzymes immunoprecipitated from HeLA cells; 10, 1, 0.1, 0.01, 0.001 μM
[4] = BBB crossing: TLC detection in Zebrafish brain extract; type: in vivo; conditions: 25 mg/kg, intraperitoneal injection
Summary of the method: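 Adult zebrafish were dosed with 25 mg/kg test compound or DMSO vehicle. Fish were anaesthetised on ice, and the whole brain was removed and freeze-dried in liquid nitrogen. Brains were ground in HPLC-grade ethyl acetate, sonicated, centrifuged (10 000 rpm, 20 min) and left 20 min to separate the extract. Compound in the extract was detected by TLC.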

[5] = tested on: Zebrafish; test: Social interaction test in chronic unpredictable stress; type: in vivo, Zebrafish (Danio rerio); conditions: intraperitoneal
Summary of the method: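 Adult zebrafish were held at 28 ± 2 °C on a 14/10 h light/dark cycle. They then had 7 days of chronic unpredictable stress, two varied stressors daily (restraint, 33/23 °C, isolation, crowding, predator, chasing, alarm pheromone, etc.). Test compound was given at 10, 25 or 50 mg/kg, with fluoxetine 15 mg/kg as reference. Each fish then spent 120 s with an unfamiliar pink zebrafish target. Video was scored manually for latency, interaction time and freezing; n = 15.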

[6] = tested on: Neuro2A cells; test: Cell viability assay; type: cell-based, mouse; conditions: 10 μM, 72 h, MTT assay
Summary of the method: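 Neuro2A cells were kept in DMEM/10% FBS with supplements at 37 °C, 5% CO2, and seeded at 10 000 cells/cm2. After 24 h they were differentiated in 1% FBS and exposed to compounds (10, 1.0, 0.1 μM) for 72 h. MTT was added for 2 h at 37 °C, formazan was dissolved in DMSO and absorbance read at 562 nm. Viability is given relative to vehicle.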

[7] = compound 5 at 50 mg dose, vs vehicle-treated group

Row | SMILES | neurite growth activity and viability above the optimum neuritogenic concentration ([1]; Neuro2A cells) | optimum neuritogenic concentration ([1]; Neuro2A cells) | neurite outgrowth promotion compared to no inhibitor (vehicle) [1] | other results
1 | O=C(CCCCCc1ccc2c(c1)c1ccccc1n2Cc1ccccc1)NO [Compound 4, 6-(9-Benzyl-9H-carbazol-3-yl)-N-hydroxyhexanamide] | reduced neurite growth activity and viability | 0.1 µM | significantly more neurite outgrowth promotion | –
2 | O=C(CCCCCCCc1ccc2[nH]c3ccccc3c2c1)NO [Compound 5, 8-(9H-Carbazol-3-yl)-N-hydroxyoctanamide] | reduced neurite growth activity and viability | 1 µM | significantly more neurite outgrowth promotion | neurite outgrowth compared to vorinostat and tubastatin-A ([1]; Neuro2A cells, at optimum neuritogenic concentrations): remarkably more neurite outgrowth; acetylated H3 [2]: significant increase; acetylated H4 [2]: significant increase; acetylated tubulin [2]: significant increase; HDAC class selectivity [3]: selectivity for class II (class IIa-HDAC4 and class IIb- HDAC6) over class I (HDAC8); crossing of the blood-brain barrier (detection in brain extract by TLC) [4]: crossing the BBB; latency to social interaction [5, 7]: not at 50 mg dose; total time spent in interaction zone [5, 7]: not at 50 mg dose; cell viability (cytotoxicity) [6]: does not show any observable toxicity
3 | O=C(CCCCC(=NO)c1ccc2c(c1)c1ccccc1n2Cc1ccccc1)NO [Compound 6, 6-(9-Benzyl-9H-carbazol-3-yl)-N-hydroxy-6-(hydroxyimino)hexanamide] | reduced neurite growth activity and viability | 0.01 µM | significantly more neurite outgrowth promotion | –
4 | O=C(CCCCCCC(=NO)c1ccc2c(c1)c1ccccc1n2Cc1ccccc1)NO [Compound 7, 8-(9-Benzyl-9H-carbazol-3-yl)-N-hydroxy-8-(hydroxyimino)octanamide] | reduced neurite growth activity and viability | 0.1 µM | significantly more neurite outgrowth promotion | –
5 | O=C(CCCCc1ccc2c(c1)c1ccccc1n2CC(=O)NO)NO [Compound 8, N-hydroxy-5-(9-(2-(hydroxyamino)-2-oxoethyl)-9H-carbazol-3-yl)pentanamide] | reduced neurite growth activity and viability | 0.1 µM | significantly more neurite outgrowth promotion | –
6 | O=C(CCCC(=NO)n1c2ccccc2c2ccccc21)NO [Compound 10, 5-(9H-Carbazol-9-yl)-N-hydroxy-5-(hydroxyimino)pentanamide] | reduced neurite growth activity and viability | 0.1 µM | significantly more neurite outgrowth promotion | –
7 | O=C(CCCCC(=NO)n1c2ccccc2c2ccccc21)NO [Compound 11, 6-(9H-Carbazol-9-yl)-N-hydroxy-6-(hydroxyimino)hexanamide] | reduced neurite growth activity and viability | 0.1 µM | significantly more neurite outgrowth promotion | –
8 | CNCCC(Oc1ccc(C(F)(F)F)cc1)c1ccccc1 (stereo not drawn) [fluoxetine, reference compound] | – | – | – | freezing duration (social interaction test) ([5]; compound 5 (10, 25, 50 mg/kg tested), fluoxetine 15 mg/kg): trend of decreased freezing duration
9 | CN1CCc2c(c3ccccc3n2Cc2ccc(C(=O)NO)cc2)C1 [tubastatin-A, reference compound] | reduced neurite growth activity and viability | 10 µM | significantly more neurite outgrowth promotion | –
10 | O=C(CCCCCCC(=O)Nc1ccccc1)NO [vorinostat, suberoylanilide hydroxamic acid, reference compound] | reduced neurite growth activity and viability | 1 µM | – | –
